According to ChEMBL document CHEMBL1156130, “(1-(4-(Naphthalen-2-yl)pyrimidin-2-yl)piperidin-4-yl)methanamine: a wingless beta-catenin agonist that increases bone formation rate” (J Med Chem, 2009):
In brackets after ≈: the same amount, converted by molar mass. Activity calls are given as the source filed them. The calls are words filed in the database; no cut-off is given here.

Key:
[1] = Metabolic stability in rat liver microsomes assessed as half life at 1 uM; assay type: ADME, Microsome
[2] = Plasma clearance in ovariectomized rat at 2 mg/kg, iv; assay type: ADME, organism-based; set-up: dose 2 mg/kg, route intravenous; conditions: female
In short: (§1)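 Ovariectomized rats received a single intravenous dose of 2.0 mg/kg in DMSO vehicle. Plasma drug concentration-time curves gave the PK parameters.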

[3] = Tmax in ovariectomized rat at 10 mg/kg, po; assay type: ADME, organism-based; set-up: dose 10 mg/kg, route oral; conditions: female, in vivo
In short: (§2)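 Single oral dose given to ovariectomized rats at 10 mg/kg in 2% MC/0.5% T80 vehicle. Plasma drug concentration was followed over time, and PK parameters were derived from the concentration-time curve.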

[4] = Solubility at pH 7.4; assay type: physicochemical; conditions: buffer
Rattus norvegicus [5] = assay: Increase in trabecular bone formation rate in once daily po dosed ovariectomized rat measured after 28 days; assay type: functional, organism-based; conditions: Trabecula
In short: (§3)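 Ovariectomized rats dosed orally once daily for 28 days at four dose levels; vehicle 0.5% methylcellulose/2% Tween-80. Trabecular bone formation rate in the tibia determined at end of in-life phase. Positive control hPTH given sc.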

[6] = Volume of distribution at steady state in ovariectomized rat at 2 mg/kg, iv; assay type: ADME, organism-based; set-up: dose 2 mg/kg, route intravenous; conditions: female, in vivo, read-out: Vdss; in short: as §1
[7] = Membrane permeability by PAMPA; assay type: ADME; conditions: read-out: permeability
Rattus norvegicus [8] = assay: Increase in trabecular bone formation rate in ovariectomized rat measured at 0.3 mg/kg, po once daily after 28 days; assay type: functional, organism-based; set-up: dose 0.3 mg/kg; conditions: Trabecula; in short: as §3
[9] = Half life in ovariectomized rat plasma at 10 mg/kg, po; assay type: ADME, organism-based; set-up: dose 10 mg/kg, route oral; conditions: female; in short: as §2
Mus musculus [10] = organism: Mus musculus; assay: Increase in trabecular bone formation rate in Dkk1 knockout mouse measured after 7 days; assay type: functional, organism-based; conditions: Trabecula
[11] = Oral bioavailability in ovariectomized rat at 10 mg/kg; assay type: ADME, organism-based; conditions: female, in vivo; in short: as §2
[12] = AUC (0 to infinity) in ovariectomized rat at 2 mg/kg, iv; assay type: ADME, organism-based; set-up: time infinity, dose 2 mg/kg, route intravenous; conditions: female, plasma
In short: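 Single intravenous dose in ovariectomized rats, vehicle DMSO. Plasma drug concentration followed over time; AUC0-∞ taken from the plasma concentration-time curve.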

Mus musculus [13] = organism: Mus musculus; assay: Increase in trabecular bone formation rate in wild type mouse measured after 7 days; assay type: functional, organism-based; conditions: Trabecula
[14] = AUC (0 to infinity) in ovariectomized rat at 10 mg/kg, po; assay type: ADME, organism-based; set-up: time infinity, dose 10 mg/kg, route oral; conditions: female, plasma
In short: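 Single oral dose in ovariectomized rats, vehicle 2% MC/0.5% Tween-80. Plasma drug concentration followed over time; AUC0-∞ taken from the plasma concentration-time curve.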

[15] = Cmax in ovariectomized rat at 10 mg/kg, po; assay type: ADME, organism-based; set-up: dose 10 mg/kg, route oral; conditions: female, in vivo; in short: as §2
[16] = molecular target: Glycogen synthase kinase-3 beta (Homo sapiens, UniProt P49841); assay: Inhibition of GSK3-beta
Chain of Glycogen synthase kinase-3 beta (P49841 whole entry): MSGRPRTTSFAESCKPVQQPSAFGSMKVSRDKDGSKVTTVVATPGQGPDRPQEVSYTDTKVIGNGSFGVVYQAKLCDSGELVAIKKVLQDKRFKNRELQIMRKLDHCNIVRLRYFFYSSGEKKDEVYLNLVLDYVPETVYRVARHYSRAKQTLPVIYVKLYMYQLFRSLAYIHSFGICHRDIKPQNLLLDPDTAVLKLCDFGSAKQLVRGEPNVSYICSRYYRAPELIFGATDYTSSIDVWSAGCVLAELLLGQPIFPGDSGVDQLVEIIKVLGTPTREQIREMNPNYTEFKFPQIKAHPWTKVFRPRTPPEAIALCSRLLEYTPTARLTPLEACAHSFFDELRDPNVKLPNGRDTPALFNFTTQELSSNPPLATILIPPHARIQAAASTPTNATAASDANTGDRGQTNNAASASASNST

[17] = Half life in ovariectomized rat plasma at 2 mg/kg, iv; assay type: ADME, organism-based; set-up: dose 2 mg/kg, route intravenous; conditions: female; in short: as §1

NCC1CCN(c2nccc(-c3ccc4ccccc4c3)n2)CC1
half-life at 1 µM [1]: > 0.5 h | clearance [2]: 32 mL/min/kg | Tmax [3]: 4.7 h | solubility [4]: 65 µg/mL (≈ 204 µM) | Activity (Rattus norvegicus [5]): Dose-dependent effect | Vd [6]: 22 L/kg | Papp [7]: 5.9 ×10⁻⁶ cm/s | Activity (Rattus norvegicus [8]): Active | half-life [9]: 5.6 h | Activity (Mus musculus [10]): inactive | bioavailability [11]: 78% | AUC(0-inf) [12]: 1030 ng·h/mL | Activity (Mus musculus [13]): Active | AUC(0-inf) [14]: 3990 ng·h/mL | Cmax [15]: 277 ng/mL | IC50 [16]: > 100 µM | half-life [17]: 8.2 h

Cc1ccc(-c2ccnc(N(C)c3ccc(S(N)(=O)=O)cc3)n2)s1
solubility [4]: 15 µg/mL (≈ 41.6 µM) | IC50 [16]: 65 µM

Cc1ccc(-c2ccnc(Nc3ccc(S(N)(=O)=O)cc3)n2)s1
solubility [4]: 8 µg/mL (≈ 23.1 µM) | IC50 [16]: 0.2 µM

NS(=O)(=O)c1ccc(Nc2nccc(-c3ccc4ccccc4c3)n2)cc1
solubility [4]: < 0.1 µg/mL | IC50 [16]: 0.31 µM

CC(=O)NCC1CCN(c2nccc(-c3ccc4ccccc4c3)n2)CC1
solubility [4]: 1 µg/mL (≈ 2.77 µM) | IC50 [16]: > 10 µM

NC1CCN(c2nccc(-c3ccc4ccccc4c3)n2)CC1
solubility [4]: > 100 µg/mL | IC50 [16]: > 50 µM
